ChEMBL document CHEMBL4020840, “Synthesis and Biological Evaluation of Selenium-Containing 4-Anilinoquinazoline Derivatives as Novel Antimitotic Agents” (J Med Chem, 2018)
Counter-ions that a name gives are not always drawn. The source made the active and inactive calls. No cut-off for these calls is given here.

system: A549; assay: Growth inhibition of human A549 cells after 48 hrs by MTT assay; format: functional, cell-based; conditions: A549, 48 h

SMILES	IC50 [nM]
Cc1nc(N(C)c2ccc([Se]C#N)c(F)c2)c2ccccc2n1	4
COc1ccc(N(C)c2nc(C)nc3ccccc23)cc1C(=O)OCCCCCC[Se]C#N	488
Cc1nc(N(C)c2ccc([Se]C#N)c(C)c2)c2ccccc2n1	8
Cc1nc(N(C)c2ccc(OCC[Se]C#N)cc2)c2ccccc2n1	893
COc1ccc(N(C)c2nc(C)nc3ccccc23)cc1OCC[Se]C#N	13
COc1ccc(N(C)c2nc(C)nc3ccccc23)cc1OCCN	122
COc1ccc(N(C)c2nc(C)nc3ccccc23)cc1OCCCC[Se]C#N	1200
COc1ccc(N(C)c2nc(C)nc3ccccc23)cc1C[Se]C#N	98
COc1ccc(N(C)c2nc(C)nc3ccccc23)cc1C(=O)OCC[Se]C#N	353
[2H]C([2H])([2H])c1nc(N(C)c2ccc([Se]C#N)cc2)c2ccccc2n1	7

system: HCT-116; assay: Growth inhibition of human HCT116 cells after 48 hrs by MTT assay; format: functional, cell-based; conditions: HCT-116, 48 h
Procedure, shortened: (§1)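 MTT assay: log-phase cells plated at 5 × 10³/well for 24 h, then exposed to a range of test concentrations for 48 h. MTT (5 mg/mL) added for 4 h, formazan dissolved in DMSO, absorbance read at 570 nm. IC50 is the concentration giving 50% growth inhibition, from dose-response curves; at least three independent experiments, mean ± SE.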

SMILES	IC50 [nM]
Cc1nc(N(C)c2ccc([Se]C#N)c(F)c2)c2ccccc2n1	20
COc1ccc(N(C)c2nc(C)nc3ccccc23)cc1C(=O)OCCCCCC[Se]C#N	1990
Cc1nc(N(C)c2ccc([Se]C#N)c(C)c2)c2ccccc2n1	13
Cc1nc(N(C)c2ccc(OCC[Se]C#N)cc2)c2ccccc2n1	2290
COc1ccc(N(C)c2nc(C)nc3ccccc23)cc1OCC[Se]C#N	18
COc1ccc(N(C)c2nc(C)nc3ccccc23)cc1OCCN	198
COc1ccc(N(C)c2nc(C)nc3ccccc23)cc1OCCCC[Se]C#N	512
COc1ccc(N(C)c2nc(C)nc3ccccc23)cc1C[Se]C#N	113
COc1ccc(N(C)c2nc(C)nc3ccccc23)cc1C(=O)OCC[Se]C#N	951
[2H]C([2H])([2H])c1nc(N(C)c2ccc([Se]C#N)cc2)c2ccccc2n1	10

system: HepG2; assay: Growth inhibition of human HepG2 cells after 48 hrs by MTT assay; format: functional, cell-based; conditions: HepG2, 48 h; procedure, shortened: as §1

SMILES	IC50 [nM]
COc1ccc(/C=C\c2cc(OC)c(OC)c(OC)c2)cc1O [COMBRETASTATIN A4]	9
Cc1nc(N(C)c2ccc([Se]C#N)c(F)c2)c2ccccc2n1	37
COc1ccc(N(C)c2nc(C)nc3ccccc23)cc1C(=O)OCCCCCC[Se]C#N	2650
Cc1nc(N(C)c2ccc([Se]C#N)c(C)c2)c2ccccc2n1	9
Cc1nc(N(C)c2ccc(OCC[Se]C#N)cc2)c2ccccc2n1	1680
COc1ccc(N(C)c2nc(C)nc3ccccc23)cc1OCC[Se]C#N	14
COc1ccc(N(C)c2nc(C)nc3ccccc23)cc1OCCN	343
COc1ccc(N(C)c2nc(C)nc3ccccc23)cc1OCCCC[Se]C#N	6460
COc1ccc(N(C)c2nc(C)nc3ccccc23)cc1C[Se]C#N	1110
COc1ccc(N(C)c2nc(C)nc3ccccc23)cc1C(=O)OCC[Se]C#N	890
[2H]C([2H])([2H])c1nc(N(C)c2ccc([Se]C#N)cc2)c2ccccc2n1	21

system: MDA-MB-231; assay: Growth inhibition of human MDA-MB-231 cells after 48 hrs by MTT assay; format: functional, cell-based; conditions: MDA-MB-231, 48 h; procedure, shortened: as §1

SMILES	IC50 [nM]
Cc1nc(N(C)c2ccc([Se]C#N)c(F)c2)c2ccccc2n1	6
COc1ccc(N(C)c2nc(C)nc3ccccc23)cc1C(=O)OCCCCCC[Se]C#N	2210
Cc1nc(N(C)c2ccc([Se]C#N)c(C)c2)c2ccccc2n1	16
Cc1nc(N(C)c2ccc(OCC[Se]C#N)cc2)c2ccccc2n1	317
COc1ccc(N(C)c2nc(C)nc3ccccc23)cc1OCC[Se]C#N	13
COc1ccc(N(C)c2nc(C)nc3ccccc23)cc1OCCN	682
COc1ccc(N(C)c2nc(C)nc3ccccc23)cc1OCCCC[Se]C#N	1350
COc1ccc(N(C)c2nc(C)nc3ccccc23)cc1C[Se]C#N	153
COc1ccc(N(C)c2nc(C)nc3ccccc23)cc1C(=O)OCC[Se]C#N	1480
[2H]C([2H])([2H])c1nc(N(C)c2ccc([Se]C#N)cc2)c2ccccc2n1	11

system: LoVo; assay: Growth inhibition of human LoVo cells after 48 hrs by MTT assay; format: functional, cell-based; conditions: not given; procedure, shortened: as §1

SMILES	IC50 [nM]
Cc1nc(N(C)c2ccc([Se]C#N)c(F)c2)c2ccccc2n1	13
COc1ccc(N(C)c2nc(C)nc3ccccc23)cc1C(=O)OCCCCCC[Se]C#N	1050
Cc1nc(N(C)c2ccc([Se]C#N)c(C)c2)c2ccccc2n1	19
Cc1nc(N(C)c2ccc(OCC[Se]C#N)cc2)c2ccccc2n1	547
COc1ccc(N(C)c2nc(C)nc3ccccc23)cc1OCC[Se]C#N	19
COc1ccc(N(C)c2nc(C)nc3ccccc23)cc1OCCN	421
COc1ccc(N(C)c2nc(C)nc3ccccc23)cc1OCCCC[Se]C#N	882
COc1ccc(N(C)c2nc(C)nc3ccccc23)cc1C[Se]C#N	277
COc1ccc(N(C)c2nc(C)nc3ccccc23)cc1C(=O)OCC[Se]C#N	2960
[2H]C([2H])([2H])c1nc(N(C)c2ccc([Se]C#N)cc2)c2ccccc2n1	14

system: RKO; assay: Growth inhibition of human RKO cells after 48 hrs by MTT assay; format: functional, cell-based; conditions: not given; procedure, shortened: as §1

SMILES	IC50 [nM]
Cc1nc(N(C)c2ccc([Se]C#N)c(F)c2)c2ccccc2n1	8
COc1ccc(N(C)c2nc(C)nc3ccccc23)cc1C(=O)OCCCCCC[Se]C#N	1990
Cc1nc(N(C)c2ccc([Se]C#N)c(C)c2)c2ccccc2n1	17
Cc1nc(N(C)c2ccc(OCC[Se]C#N)cc2)c2ccccc2n1	652
COc1ccc(N(C)c2nc(C)nc3ccccc23)cc1OCC[Se]C#N	27
COc1ccc(N(C)c2nc(C)nc3ccccc23)cc1OCCN	343
COc1ccc(N(C)c2nc(C)nc3ccccc23)cc1OCCCC[Se]C#N	1360
COc1ccc(N(C)c2nc(C)nc3ccccc23)cc1C[Se]C#N	316
COc1ccc(N(C)c2nc(C)nc3ccccc23)cc1C(=O)OCC[Se]C#N	2390
[2H]C([2H])([2H])c1nc(N(C)c2ccc([Se]C#N)cc2)c2ccccc2n1	11

system: A549/CDDP; assay: Growth inhibition of human A549/CDDP cells after 48 hrs by MTT assay; format: functional, cell-based; conditions: not given; procedure, shortened: as §1

SMILES	IC50 [nM]
COc1ccc(/C=C\c2cc(OC)c(OC)c(OC)c2)cc1O [COMBRETASTATIN A4]	17

system: not listed separately; assay: Growth inhibition of human HepG2/DOX cells after 48 hrs by MTT assay; format: functional, cell-based; conditions: not given; procedure, shortened: as §1

SMILES	IC50 [nM]
COc1ccc(/C=C\c2cc(OC)c(OC)c(OC)c2)cc1O [COMBRETASTATIN A4]	27

organism: Sus scrofa; assay: Inhibition of porcine brain tubulin polymerization measured every 60 secs for 90 mins by DAPI staining based fluorescence assay; conditions: not given
Procedure, shortened: (§2)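 Purified tubulin was tested in a kit assay. Final buffer: 80 mM PIPES sesquisodium (pH 6.9), 2.0 mM MgCl₂, 0.5 mM EGTA, 1 mM GTP, 10.2% glycerol. Compound (0.1–10 μM) was prewarmed at 37 °C for 1 min before tubulin was added. DAPI reporter fluorescence (ex 340 / em 410 nm) was read every 60 s for 90 min. Area under the curve gave percent inhibition versus control and the IC50.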

SMILES	inhibition
C[Se]c1ccc(N(C)c2nc(C)nc3ccccc23)cc1F [listing 1 of 2 here]	Dose-dependent effect

organism: Sus scrofa; assay: Inhibition of porcine brain tubulin polymerization at 7.5 uM measured every 60 secs for 90 mins by DAPI staining based fluorescence assay relative to control; conditions: not given; procedure, shortened: as §2

SMILES	inhibition [%]
COc1ccc(N(C)c2nc(C)nc3ccccc23)cc1	77.6
C[Se]c1ccc(N(C)c2nc(C)nc3ccccc23)cc1F [listing 1 of 2 here]	90.5

system: A549; assay: Cell cycle arrest in human A549 cells assessed as accumulation at G2/M phase up to 24 hrs by propidium iodide staining based flow cytometry; format: functional; conditions: not given
Procedure, shortened: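 A549 seeded in six-well plates at 3 × 10⁵ cells/well and treated for 12 or 24 h; vehicle 0.01% DMSO. Cells fixed overnight in ice-cold 70% ethanol, treated with RNase A at 37 °C for 30 min, then stained with PI at 4 °C for 30 min. About 10 000 events acquired by flow cytometry at 488 nm; three experiments.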

SMILES	Activity
C[Se]c1ccc(N(C)c2nc(C)nc3ccccc23)cc1F [listing 1 of 2 here]	Dose-dependent effect

system: A549; assay: Antimigratory activity against human A549 cells assessed as suppression of wound healing at 4 nM after 24 hrs by phase contrast microscopic method; format: functional, cell-based; conditions: not given
Procedure, shortened: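 Scratch wound assay: A549 plated at 5 × 10⁴ cells/dish and grown 24 h before scraping with a 10 μL tip. Medium then swapped to serum-free DMEM containing compound (4 nM) for 24 h. After a PBS wash, wound images taken at 0 and 24 h; at least three independent experiments.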

SMILES	Activity
COc1ccc(N(C)c2nc(C)nc3ccccc23)cc1	Active
C[Se]c1ccc(N(C)c2nc(C)nc3ccccc23)cc1F [listing 1 of 2 here]	Active

system: A549; assay: Antitumor activity against human A549 cells xenografted in Balb/c mouse assessed as tumor growth inhibition at 2.5 mg/kg, ip treated once in 2 days for 10 days relative to control; format: functional; conditions: read-out: TGI
Procedure, shortened: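 Male BALB/c nude mice, 5 weeks old, 18−20 g. Right flank injected sc with 0.1 mL of 1 × 10⁷ cells/mL log-phase A549 in FBS-free DMEM. At ~100 mm³, randomised into groups of 5 and dosed ip every 2 days; vehicle controls got equal volume. Tumour volume (0.5 × length × width²) and body weight recorded every 2 days.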

SMILES	inhibition in vivo at 2.5 mg/kg [%]
C[Se]c1ccc(N(C)c2nc(C)nc3ccccc23)cc1	75.7
C[Se]c1ccc(N(C)c2nc(C)nc3ccccc23)cc1F [listing 2 of 2 here]	77.2
COc1ccc(N(C)c2nc(C)nc3ccccc23)cc1 [VERUBULIN HYDROCHLORIDE]	68.6
Cc1nc(N(C)c2ccc([Se]C#N)cc2)c2ccccc2n1	69.8
